From PMC7330163 (Pharmacology Research & Perspectives, 2020)
Marks after values point to notes of the source that are not given here.

Assays:
[1] = system: hepatic OATP transporters; conditions: partitions into liver by passive diffusion; cited from earlier work
[2] = Single-dose intravenous pharmacokinetics in dog; format: in vivo, Beagle dog; conditions: male, plasma
Procedure, shortened: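 Three male Beagles in a cross-over design with 7-day wash-out between dosing events. The intravenous solution was PEG400/N-methylpyrrolidone/50 mmol/L TRIS-HCl pH 8.3 (1:1:2 v/v/v). Plasma stored at −20°C. T1/2 = ln(2)/λz; AUC by log-linear trapezoidal rule.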

Cyp2c13 = assay: Taqman mRNA upregulation in rat liver; format: in vivo, Sprague-Dawley rat; conditions: male-specific
Cyp3a2 = assay: Taqman mRNA upregulation in rat liver, 4-week toxicity study; format: in vivo, Sprague-Dawley rat; conditions: male rats, 4-week study
Procedure, shortened: (§1)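 Livers came from satellite-group rats of both sexes (n = 5–6) in the 4-week study, dosed once daily at 0, 50, 150, 450 or 1500 mg/kg in modified gelatine. Transcripts quantified by comparative Ct, normalised to 18S and to vehicle-treated controls; fold change = 2−ΔΔCT.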

total P450 = assay: Total P450 concentration in liver microsomes of the 4-week dog toxicity study; format: in vivo, Beagle dog; conditions: 4 weeks
Procedure, shortened: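 Microsomes were made from pooled liver (1.5–2 g per dose group) of 4-week toxicity studies, including vehicle controls. Tissue homogenised in ice-cold 50 mmol/L Tris-HCl pH 7.4 with 250 mmol/L sucrose, spun at 9000 g then 100 000 g (4°C), and the pellet washed in 100 mmol/L pyrophosphate pH 7.25 with 1 mmol/L EDTA. Total P450 by carbon monoxide spectrophotometric assay.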

Cyp2c11 = assay: Taqman mRNA upregulation in rat liver, 4-week toxicity study; format: in vivo, Sprague-Dawley rat; conditions: male rats; for Upregulation of Cyp2c11 mRNA: 4-week study, relative to vehicle control
Procedure, shortened: as §1

[3] = Single-dose oral pharmacokinetics in dog; format: in vivo; conditions: male, Beagle, plasma
[4] = target: T1, human pregnane X receptor (Homo sapiens, UniProt O75469); assay: PXR reporter-gene assay in green monkey kidney CV-1 cells; format: cell-based
T1 sequence (O75469 1-434): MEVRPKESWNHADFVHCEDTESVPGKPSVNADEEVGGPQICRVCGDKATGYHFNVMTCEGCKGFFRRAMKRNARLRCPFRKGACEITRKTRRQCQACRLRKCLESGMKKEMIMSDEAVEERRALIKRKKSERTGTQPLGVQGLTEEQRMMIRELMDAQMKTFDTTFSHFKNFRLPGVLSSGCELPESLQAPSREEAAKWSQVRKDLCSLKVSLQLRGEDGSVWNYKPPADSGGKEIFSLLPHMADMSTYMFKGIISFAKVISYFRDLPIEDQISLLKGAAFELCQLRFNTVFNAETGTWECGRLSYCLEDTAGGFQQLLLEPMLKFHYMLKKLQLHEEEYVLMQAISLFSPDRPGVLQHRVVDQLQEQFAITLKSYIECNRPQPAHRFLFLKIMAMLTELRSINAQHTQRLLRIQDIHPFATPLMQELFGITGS
Procedure, shortened: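 CV-1 cells were grown 3 days in DMEM/F12 with charcoal-treated FBS, then seeded at 25 000/well and lipofected with hPXR expression vector (0.1 ng), CYP3A4-luciferase reporter (20 ng) and β-galactosidase vector (60 ng). After 24 h, cells were treated 24 h in triplicate with 0.03–30 µmol/L test compound or rifampicin in delipidated charcoal-treated FBS medium. Luciferase normalised to β-galactosidase, expressed as fold over DMSO.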

Cyp3a12 = assay: Taqman mRNA upregulation in dog liver, 4-week toxicity study; format: in vivo, Beagle dog; conditions: 4 weeks; for increase in Cyp3a12 mRNA expression: 500 mg/kg
Procedure, shortened: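 Liver samples (n = 2–3) came from main-group Beagles of the 4-week study, dosed daily at 0, 5, 50 or 500 mg/kg in modified gelatine. Cyp3a12 transcript normalised to 18S and to vehicle-treated dogs (ΔΔCT); fold = 2−ΔΔCT.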

[5] = man, therapeutic dose of 10 mg; clinical trials ref 19; cited from earlier work
[6] = Toxicokinetics of the 4-week toxicity study in rat; format: in vivo, Sprague-Dawley rat; conditions: for AUC0‐24 h (day 8/28): day 28
[7] = Plasma exposure in the 8-day mechanistic follow-up study in male rats; format: in vivo, Sprague-Dawley rat; conditions: for AUC: male, Sprague-Dawley, plasma, oral; for AUC / AUC0‐24 h (day 1) / AUC0‐24 h (day 8/28): rat; for AUC0‐24 h (day 1) / AUC0‐24 h (day 8/28): males, 8-day study
Cyp3a1 = assay: Taqman mRNA upregulation in rat liver, 8-day mechanistic follow-up study; format: in vivo, Sprague-Dawley rat; conditions: male rats, 8-day follow-up study, relative to vehicle control
Procedure, shortened: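 Male Sprague-Dawley rats (n = 4) were given 0, 5, 15 or 50 mg/kg daily for 8 days as a suspension in modified gelatine. Liver transcripts were normalised to 18S and to vehicle-treated rats by the ΔΔCT method; fold = 2−ΔΔCT.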

CCCNS(=O)(=O)Nc1ncnc(OCCOc2ncc(Br)cn2)c1-c1ccc(Br)cc1 [macitentan]
substrate of hepatic OATP transporters [1]: not a substrate of hepatic OATP transporters
AUC ([2]; Beagle, 0.1 mg/kg): 320 ng·h/mL
Vd ([2]; Beagle, 0.1 mg/kg): 1.2 L/kg
clearance ([2]; Beagle, 0.1 mg/kg): 5.2 mL/min/kg
half-life ([2]; Beagle, 0.1 mg/kg): 234 min
AUC ([2]; Beagle, 0.3 mg/kg): 910 ng·h/mL
Vd ([2]; Beagle, 0.3 mg/kg): 1.1 L/kg
clearance ([2]; Beagle, 0.3 mg/kg): 5.7 mL/min/kg
half-life ([2]; Beagle, 0.3 mg/kg): 258 min
half-life ([2]; beagle): 234 to 258 min
Induction of Cyp2c13 mRNA (Cyp2c13): No induction
Upregulation of Cyp3a2 mRNA (Cyp3a2; 50 mg/kg daily, relative to vehicle control = 1.00): 3.65 ± 1.03
Upregulation of Cyp3a2 mRNA (Cyp3a2; 150 mg/kg daily, relative to vehicle control): 4.53 ± 1.31
Upregulation of Cyp3a2 mRNA (Cyp3a2; 450 mg/kg daily, relative to vehicle control): 5.21 ± 1.33
Upregulation of Cyp3a2 mRNA (Cyp3a2; 1500 mg/kg daily, relative to vehicle control): 6.50 ± 2.40
P450 (total, liver microsomes) (total P450; female dogs, macitentan 5 mg/kg daily): 0.63 nmol/mg
P450 (total, liver microsomes) (total P450; female dogs, macitentan 50 mg/kg daily): 0.87 nmol/mg
P450 (total, liver microsomes) (total P450; female dogs, macitentan 500 mg/kg daily): 0.84 nmol/mg
P450 (total, liver microsomes) (total P450; male dogs, macitentan 5 mg/kg daily): 0.50 nmol/mg
P450 (total, liver microsomes) (total P450; male dogs, macitentan 50 mg/kg daily): 0.73 nmol/mg
P450 (total, liver microsomes) (total P450; male dogs, macitentan 500 mg/kg daily): 1.00 nmol/mg
increase of Cyp2c11 mRNA levels vs control (Cyp2c11; 450 mg/kg and 1500 mg/kg, 4 weeks): about 50%
Upregulation of Cyp2c11 mRNA (Cyp2c11; 450 mg/kg daily): 1.48 ± 0.48
Upregulation of Cyp2c11 mRNA (Cyp2c11; 1500 mg/kg daily): 1.43 ± 0.55
AUC ([3]; 1 mg/kg): 2370 ng·h/mL
Cmax ([3]; 1 mg/kg): 410 ng/mL
Tmax ([3]; 1 mg/kg): 2 h
AUC ([3]; 10 mg/kg): 27500 ng·h/mL
bioavailability ([3]; 10 mg/kg): 86%
EC50 [4]: 1200 nM
Upregulation of Cyp3a12 mRNA (Cyp3a12; female dogs, 5 mg/kg daily, relative to vehicle control): 2.84 ± 0.44
Upregulation of Cyp3a12 mRNA (Cyp3a12; female dogs, 50 mg/kg daily, relative to vehicle control): 4.34 ± 0.61
Upregulation of Cyp3a12 mRNA (Cyp3a12; female dogs, 500 mg/kg daily, relative to vehicle control, n = 2 only): 12.7 ^a
increase in Cyp3a12 mRNA expression (Cyp3a12; female dogs): 12.7 fold
Upregulation of Cyp3a12 mRNA (Cyp3a12; male dogs, 5 mg/kg daily, relative to vehicle control = 1.00): 1.63 ± 0.72
Upregulation of Cyp3a12 mRNA (Cyp3a12; male dogs, 50 mg/kg daily, relative to vehicle control): 6.45 ± 1.71
Upregulation of Cyp3a12 mRNA (Cyp3a12; male dogs, 500 mg/kg daily, relative to vehicle control): 18.6 ^b
increase in Cyp3a12 mRNA expression (Cyp3a12; male dogs): 18.6 fold
plasma exposure (AUC0‐24h) [5]: 5.4 µg·h/mL
AUC0‐24 h (day 1) ([6]; females, 50 mg/kg daily oral): 726 μg/mL"h
AUC0‐24 h (day 8/28) ([6]; females, 50 mg/kg daily oral): 490 μg/mL"h
AUC0‐24 h (day 1) ([6]; females, 150 mg/kg daily oral): 1160 μg/mL"h
AUC0‐24 h (day 8/28) ([6]; females, 150 mg/kg daily oral): 776 μg/mL"h
AUC0‐24 h (day 1) ([6]; females, 450 mg/kg daily oral): 1590 μg/mL"h
AUC0‐24 h (day 8/28) ([6]; females, 450 mg/kg daily oral): 1280 μg/mL"h
AUC0‐24 h (day 1) ([6]; females, 1500 mg/kg daily oral): 2500 μg/mL"h
AUC0‐24 h (day 8/28) ([6]; females, 1500 mg/kg daily oral): 1590 μg/mL"h
AUC0‐24 h (day 1) ([6]; males, 50 mg/kg daily oral): 213 μg/mL"h
AUC0‐24 h (day 8/28) ([6]; males, 50 mg/kg daily oral): 114 μg/mL"h
AUC0‐24 h (day 1) ([6]; males, 150 mg/kg daily oral): 382 μg/mL"h
AUC0‐24 h (day 8/28) ([6]; males, 150 mg/kg daily oral): 200 μg/mL"h
AUC0‐24 h (day 1) ([6]; males, 450 mg/kg daily oral): 595 μg/mL"h
AUC0‐24 h (day 8/28) ([6]; males, 450 mg/kg daily oral): 327 μg/mL"h
AUC0‐24 h (day 1) ([6]; males, 1500 mg/kg daily oral): 979 μg/mL"h
AUC0‐24 h (day 8/28) ([6]; males, 1500 mg/kg daily oral): 365 μg/mL"h
change in AUC0‐24h after 8 days treatment ([7]; male rats, 3 mg/kg): No change
AUC0‐24h (day 1) as percent of the AUC0‐24h (day 1) in the 4‐week study ([7]; male rats, 50 mg/kg, different macitentan batches (particle size)): 13%
AUC ([7]; 15 mg/kg): 20300 ng·h/mL
AUC ([7]; 50 mg/kg): 26800 ng·h/mL
AUC0‐24 h (day 1) ([7]; 3 mg/kg daily oral): 3.09 μg/mL"h
AUC0‐24 h (day 8/28) ([7]; 3 mg/kg daily oral): 3.05 μg/mL"h
AUC0‐24 h (day 1) ([7]; 15 mg/kg daily oral): 20.3 μg/mL"h
AUC0‐24 h (day 8/28) ([7]; 15 mg/kg daily oral): 12.3 μg/mL"h
AUC0‐24 h (day 1) ([7]; 50 mg/kg daily oral): 26.8 μg/mL"h
AUC0‐24 h (day 8/28) ([7]; 50 mg/kg daily oral): 16.8 μg/mL"h
Upregulation of Cyp3a1 mRNA (Cyp3a1; 5 mg/kg daily): 1.66 ± 0.75
Upregulation of Cyp3a1 mRNA (Cyp3a1; 15 mg/kg daily): 2.53 ± 2.02
Upregulation of Cyp3a1 mRNA (Cyp3a1; 50 mg/kg daily): 6.04 ± 3.00
